Measured values taken from the M2OR odorant receptor database.

Tests used:
Conditions in all cases: stereoisomer not certain
[1] = biological target: T1, OR10J5 (Homo sapiens) (UniProt Q8NHC4)
T1 sequence (whole entry): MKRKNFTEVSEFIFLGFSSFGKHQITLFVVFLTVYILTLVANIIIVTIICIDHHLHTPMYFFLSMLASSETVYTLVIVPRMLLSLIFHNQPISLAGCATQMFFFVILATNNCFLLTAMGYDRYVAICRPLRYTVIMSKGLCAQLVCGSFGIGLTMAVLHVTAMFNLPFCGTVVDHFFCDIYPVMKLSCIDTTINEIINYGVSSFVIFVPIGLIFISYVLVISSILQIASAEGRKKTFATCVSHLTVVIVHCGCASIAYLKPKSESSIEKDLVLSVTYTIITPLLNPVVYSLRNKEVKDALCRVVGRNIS
In short: (§1)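 Whether a receptor–molecule pair is responsive (active) rests on the original authors' judgment that its measured signal was statistically different from baseline. Pairs without that judgment are non-responsive (inactive). Sources used varied assay methods, commonly transient luciferase assays in mammalian cell lines.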

[2] = biological target: T2, OR10G2 (Homo sapiens) (UniProt Q8NGC3)
T2 sequence (whole entry): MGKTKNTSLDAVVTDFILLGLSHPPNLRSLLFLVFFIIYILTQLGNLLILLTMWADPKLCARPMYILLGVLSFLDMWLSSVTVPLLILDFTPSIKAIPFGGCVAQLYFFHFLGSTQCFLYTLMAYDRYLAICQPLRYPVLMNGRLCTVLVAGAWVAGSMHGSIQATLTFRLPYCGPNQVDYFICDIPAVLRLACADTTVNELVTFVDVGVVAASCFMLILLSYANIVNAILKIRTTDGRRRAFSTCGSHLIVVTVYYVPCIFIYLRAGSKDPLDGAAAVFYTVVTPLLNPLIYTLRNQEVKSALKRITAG
In short: as §1

[3] = biological target: T3, OR10G3 (Homo sapiens) (UniProt Q8NGC4)
T3 sequence (whole entry): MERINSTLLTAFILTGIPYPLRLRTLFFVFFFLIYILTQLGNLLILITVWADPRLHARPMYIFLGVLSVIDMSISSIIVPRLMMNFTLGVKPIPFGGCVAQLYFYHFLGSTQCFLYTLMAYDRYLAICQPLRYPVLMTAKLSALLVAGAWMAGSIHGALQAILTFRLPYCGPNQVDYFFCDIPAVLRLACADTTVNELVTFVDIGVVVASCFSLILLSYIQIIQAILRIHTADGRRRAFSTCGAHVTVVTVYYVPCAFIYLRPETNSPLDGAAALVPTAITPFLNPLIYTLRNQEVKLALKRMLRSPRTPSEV
In short: as §1

[4] = biological target: T4, OR10G4 (Homo sapiens) (UniProt Q8NGN3)
T4 sequence (whole entry): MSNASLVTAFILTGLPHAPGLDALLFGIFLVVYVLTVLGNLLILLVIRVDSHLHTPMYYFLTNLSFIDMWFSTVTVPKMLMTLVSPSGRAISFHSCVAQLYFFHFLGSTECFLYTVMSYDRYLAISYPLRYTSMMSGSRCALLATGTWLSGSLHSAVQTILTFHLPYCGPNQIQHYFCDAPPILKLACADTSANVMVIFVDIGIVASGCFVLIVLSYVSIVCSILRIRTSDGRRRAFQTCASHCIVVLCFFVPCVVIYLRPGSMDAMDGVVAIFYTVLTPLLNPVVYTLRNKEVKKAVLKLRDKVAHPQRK
In short: as §1

[5] = biological target: T5, OR10G6 (Homo sapiens) (UniProt Q8NH81)
T5 sequence (whole entry): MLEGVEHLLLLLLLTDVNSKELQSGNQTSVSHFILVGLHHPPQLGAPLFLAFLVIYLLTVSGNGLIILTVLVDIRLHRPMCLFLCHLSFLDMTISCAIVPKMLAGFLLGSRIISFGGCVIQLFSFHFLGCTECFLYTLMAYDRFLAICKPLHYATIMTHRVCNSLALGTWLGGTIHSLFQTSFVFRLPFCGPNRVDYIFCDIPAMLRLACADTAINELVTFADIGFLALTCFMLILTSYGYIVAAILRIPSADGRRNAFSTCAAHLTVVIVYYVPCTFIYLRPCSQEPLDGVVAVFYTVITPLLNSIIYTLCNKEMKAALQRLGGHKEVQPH
In short: as §1

[6] = biological target: T6, OR10G7 (Homo sapiens) (UniProt Q8NGN6)
T6 sequence (whole entry): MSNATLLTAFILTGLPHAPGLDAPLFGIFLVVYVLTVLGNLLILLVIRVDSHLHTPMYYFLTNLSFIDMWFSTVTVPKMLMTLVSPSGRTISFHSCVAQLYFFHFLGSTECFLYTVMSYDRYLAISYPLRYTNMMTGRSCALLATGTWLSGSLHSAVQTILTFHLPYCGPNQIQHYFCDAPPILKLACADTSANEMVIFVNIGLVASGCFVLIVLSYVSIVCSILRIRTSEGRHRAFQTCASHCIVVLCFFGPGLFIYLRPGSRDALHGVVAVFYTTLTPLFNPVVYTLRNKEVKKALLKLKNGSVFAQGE
In short: as §1

[7] = biological target: T7, OR10G8 (Homo sapiens) (UniProt Q8NGN5)
T7 sequence (whole entry): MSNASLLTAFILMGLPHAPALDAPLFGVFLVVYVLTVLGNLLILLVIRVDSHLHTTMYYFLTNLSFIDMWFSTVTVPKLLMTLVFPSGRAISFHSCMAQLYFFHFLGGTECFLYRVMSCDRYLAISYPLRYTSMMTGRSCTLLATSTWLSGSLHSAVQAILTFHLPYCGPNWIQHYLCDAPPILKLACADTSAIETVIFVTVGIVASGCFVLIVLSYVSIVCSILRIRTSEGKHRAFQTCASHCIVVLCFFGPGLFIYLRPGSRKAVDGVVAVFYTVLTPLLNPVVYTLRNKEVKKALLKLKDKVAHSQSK
In short: as §1

[8] = biological target: T8, OR10G9 (Homo sapiens) (UniProt Q8NGN4)
T8 sequence (whole entry): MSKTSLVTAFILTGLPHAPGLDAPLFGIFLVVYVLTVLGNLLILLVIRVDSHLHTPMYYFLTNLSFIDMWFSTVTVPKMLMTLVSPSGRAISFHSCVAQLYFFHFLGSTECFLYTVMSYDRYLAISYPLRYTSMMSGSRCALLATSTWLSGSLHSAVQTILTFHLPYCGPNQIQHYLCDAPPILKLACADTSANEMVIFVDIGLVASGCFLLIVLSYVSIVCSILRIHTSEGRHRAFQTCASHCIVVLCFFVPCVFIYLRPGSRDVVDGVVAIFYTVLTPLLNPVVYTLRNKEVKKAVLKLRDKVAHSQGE
In short: as §1

[9] = biological target: T9, OR10H1 (Homo sapiens) (UniProt Q9Y4A9)
T9 sequence (whole entry): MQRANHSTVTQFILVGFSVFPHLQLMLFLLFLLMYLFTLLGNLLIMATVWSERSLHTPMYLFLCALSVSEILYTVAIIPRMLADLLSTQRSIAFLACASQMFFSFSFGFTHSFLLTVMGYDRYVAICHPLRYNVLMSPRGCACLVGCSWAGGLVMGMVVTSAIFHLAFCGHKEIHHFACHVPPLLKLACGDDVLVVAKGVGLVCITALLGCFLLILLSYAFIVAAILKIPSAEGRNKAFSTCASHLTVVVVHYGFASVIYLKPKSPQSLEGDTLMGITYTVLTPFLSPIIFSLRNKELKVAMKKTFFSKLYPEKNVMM
In short: as §1

[10] = biological target: T10, OR10H2 (Homo sapiens) (UniProt O60403)
T10 sequence (whole entry): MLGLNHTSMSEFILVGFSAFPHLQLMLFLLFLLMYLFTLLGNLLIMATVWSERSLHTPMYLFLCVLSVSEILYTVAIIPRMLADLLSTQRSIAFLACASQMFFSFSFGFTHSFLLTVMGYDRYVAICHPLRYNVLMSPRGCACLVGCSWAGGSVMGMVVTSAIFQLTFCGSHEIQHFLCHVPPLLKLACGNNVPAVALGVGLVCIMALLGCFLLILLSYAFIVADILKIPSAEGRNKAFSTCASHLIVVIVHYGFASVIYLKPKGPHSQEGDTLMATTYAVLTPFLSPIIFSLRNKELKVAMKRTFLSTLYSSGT
In short: as §1

[11] = biological target: T11, OR10H3 (Homo sapiens) (UniProt O60404)
T11 sequence (whole entry): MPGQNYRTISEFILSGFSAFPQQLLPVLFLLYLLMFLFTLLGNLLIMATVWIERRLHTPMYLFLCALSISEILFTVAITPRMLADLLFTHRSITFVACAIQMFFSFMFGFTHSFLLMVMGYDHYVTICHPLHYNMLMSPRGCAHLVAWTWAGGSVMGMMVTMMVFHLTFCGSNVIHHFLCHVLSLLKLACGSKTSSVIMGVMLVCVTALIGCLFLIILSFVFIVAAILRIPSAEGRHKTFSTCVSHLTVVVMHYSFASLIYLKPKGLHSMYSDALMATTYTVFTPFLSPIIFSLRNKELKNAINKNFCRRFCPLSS
In short: as §1

[12] = biological target: T12, OR10H4 (Homo sapiens) (UniProt Q8NGA5)
T12 sequence (whole entry): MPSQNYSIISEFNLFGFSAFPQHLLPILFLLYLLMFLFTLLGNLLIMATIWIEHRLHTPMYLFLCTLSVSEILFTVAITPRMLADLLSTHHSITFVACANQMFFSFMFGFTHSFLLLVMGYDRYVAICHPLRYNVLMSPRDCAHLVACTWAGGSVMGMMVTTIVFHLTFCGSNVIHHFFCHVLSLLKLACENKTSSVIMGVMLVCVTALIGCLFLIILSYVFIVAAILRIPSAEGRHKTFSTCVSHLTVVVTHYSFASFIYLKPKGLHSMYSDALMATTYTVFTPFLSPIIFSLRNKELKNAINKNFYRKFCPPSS
In short: as §1

[13] = biological target: T13, OR10H5 (Homo sapiens) (UniProt Q8NGA6)
T13 sequence (whole entry): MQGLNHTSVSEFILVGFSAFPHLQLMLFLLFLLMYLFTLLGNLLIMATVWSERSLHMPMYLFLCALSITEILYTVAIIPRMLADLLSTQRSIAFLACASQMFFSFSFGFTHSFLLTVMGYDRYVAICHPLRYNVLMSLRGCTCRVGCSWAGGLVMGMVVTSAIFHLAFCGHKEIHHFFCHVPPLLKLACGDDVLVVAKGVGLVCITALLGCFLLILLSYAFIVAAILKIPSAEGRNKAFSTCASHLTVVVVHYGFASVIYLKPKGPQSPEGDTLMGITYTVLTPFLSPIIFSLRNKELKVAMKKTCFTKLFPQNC
In short: as §1

[14] = biological target: T14, OR10J1 (Homo sapiens) (UniProt P30954)
T14 sequence (whole entry): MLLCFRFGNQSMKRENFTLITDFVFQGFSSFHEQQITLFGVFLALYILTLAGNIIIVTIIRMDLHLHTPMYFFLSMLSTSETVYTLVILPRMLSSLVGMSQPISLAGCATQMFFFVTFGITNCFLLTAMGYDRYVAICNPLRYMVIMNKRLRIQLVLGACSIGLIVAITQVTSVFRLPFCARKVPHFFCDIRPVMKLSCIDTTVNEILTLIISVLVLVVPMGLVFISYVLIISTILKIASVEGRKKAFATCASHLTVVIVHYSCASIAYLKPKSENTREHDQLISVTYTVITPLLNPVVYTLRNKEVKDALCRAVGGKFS
In short: as §1

[15] = biological target: T15, OR10J3 (Homo sapiens) (UniProt Q5JRS4)
T15 sequence (whole entry): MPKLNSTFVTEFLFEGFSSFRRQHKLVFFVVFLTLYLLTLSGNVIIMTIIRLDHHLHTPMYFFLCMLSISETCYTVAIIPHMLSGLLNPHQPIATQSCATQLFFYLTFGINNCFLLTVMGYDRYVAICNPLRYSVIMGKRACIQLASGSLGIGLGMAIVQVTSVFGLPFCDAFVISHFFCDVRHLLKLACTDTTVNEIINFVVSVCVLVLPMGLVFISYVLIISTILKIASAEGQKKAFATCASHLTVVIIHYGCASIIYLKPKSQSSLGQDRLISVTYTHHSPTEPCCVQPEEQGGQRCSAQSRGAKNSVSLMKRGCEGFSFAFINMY
In short: as §1

[16] = biological target: T16, OR10K1 (Homo sapiens) (UniProt Q8NGX5)
T16 sequence (whole entry): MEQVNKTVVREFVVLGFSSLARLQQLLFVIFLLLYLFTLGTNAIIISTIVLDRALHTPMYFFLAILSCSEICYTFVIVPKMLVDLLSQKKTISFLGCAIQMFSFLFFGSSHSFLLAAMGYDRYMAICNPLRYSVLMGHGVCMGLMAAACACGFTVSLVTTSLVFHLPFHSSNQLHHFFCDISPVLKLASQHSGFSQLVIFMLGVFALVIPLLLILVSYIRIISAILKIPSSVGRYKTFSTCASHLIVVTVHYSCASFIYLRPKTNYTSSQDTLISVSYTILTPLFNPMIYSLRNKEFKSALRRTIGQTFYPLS
In short: as §1

[17] = biological target: T17, OR10P1 (Homo sapiens) (UniProt Q8NGE3)
T17 sequence (whole entry): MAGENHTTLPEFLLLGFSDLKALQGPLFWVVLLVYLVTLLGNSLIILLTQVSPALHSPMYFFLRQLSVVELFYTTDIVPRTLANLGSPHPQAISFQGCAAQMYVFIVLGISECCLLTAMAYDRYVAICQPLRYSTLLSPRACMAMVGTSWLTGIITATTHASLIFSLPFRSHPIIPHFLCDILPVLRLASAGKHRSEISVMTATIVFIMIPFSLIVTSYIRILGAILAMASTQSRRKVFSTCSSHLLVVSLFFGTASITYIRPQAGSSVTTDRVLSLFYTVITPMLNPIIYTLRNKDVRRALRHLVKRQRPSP
In short: as §1

[18] = biological target: T18, OR10Q1 (Homo sapiens) (UniProt Q8NGQ4)
T18 sequence (whole entry): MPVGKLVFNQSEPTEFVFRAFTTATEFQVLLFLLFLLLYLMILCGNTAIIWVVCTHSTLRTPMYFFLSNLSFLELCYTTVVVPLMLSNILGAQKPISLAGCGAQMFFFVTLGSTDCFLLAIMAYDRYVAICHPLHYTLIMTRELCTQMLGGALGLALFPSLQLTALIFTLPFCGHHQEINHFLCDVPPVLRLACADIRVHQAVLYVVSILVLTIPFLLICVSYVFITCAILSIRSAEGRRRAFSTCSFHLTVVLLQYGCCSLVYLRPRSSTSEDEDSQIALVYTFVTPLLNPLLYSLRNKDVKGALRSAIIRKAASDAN
In short: as §1

Measured: odorant receptor agonist call;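 also: active if original authors judged signal statistically different from baseline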

O=C1CCOc2ccccc21
inactive: [1]

CCCCCCCCS
inactive: [1]

CCC1OC(C)=C(O)C1=O (stereo not given)
inactive: all assays above
